Published values from different studies.
Read-out: cell growth or viability

`C=C(F)C(=O)N1CCN(c2nc(OC[C@@H]3CCCN3C)nc3c2CCN(c2cccc4cccc(Cl)c24)C3)C[C@@H]1CC#N` gave an IC50 of 5.15 nM (NCI-H1373; ATP luminescence; 3D culture).
The GI50 of `COc1ccc(OCc2ccc([N+](=O)[O-])cc2)cc1-c1c[nH]c2ncc(-c3cncc(C(=O)N(C)C)c3)cc12` is reported as 697 nM (K562; MTT; 72 h).
`COc1cc2c3c(n(CCCNCCO)c(=O)c2cc1OC)-c1nc2c(cc1C3=O)OCO2` gave an IC50 of 196 nM (K562; MTS; 72 h).
`O=C(NO)c1ccc(CNc2nc3cccc(-c4ccc5c(c4)OCO5)n3n2)cc1` has a GI50 of 700 nM (HOP-92; SRB).
The GI50 of `C=CS(=O)(=O)Nc1ccc(OC)c(-c2c[nH]c3ncc(-c4cncc(C(=O)N(C)C)c4)cc23)c1` is reported as greater than 1000 nM (K562; MTT; 72 h).
`C=CC(=O)NC1CCN(c2ncc3ncnc(Nc4ccc(Oc5ccc6c(c5)ncn6C)c(C)c4)c3n2)CC1` has an EC50 of 313 nM (COR-L88).
For `O=C(O)c1cccnc1Nc1cccc(C(F)(F)F)c1`, the GI50 was greater than 30000 nM (HCT-15; SRB; 48 h).
`COc1ccc(C#N)cc1-c1c[nH]c2ncc(-c3cncc(C(=O)N(C)C)c3)cc12` has a GI50 of 330 nM (K562; MTT; 72 h).
`C=CC(=O)c1cccnc1Nc1cc(C(F)(F)F)ccc1OCc1ccccc1` has a GI50 of 19500 nM (HCT-15; SRB; 48 h).
With `C=CC[C@@H]1/C=C(\C)C[C@H](C)C[C@H](OC)[C@H]2O[C@@](O)(C(=O)C(=O)N3CCCC[C@H]3C(=O)O[C@H](/C(C)=C/[C@@H]3CC[C@@H](O)[C@H](OC)C3)[C@H](C)[C@@H](O)CC1=O)[C@H](C)C[C@@H]2OC` the GI50 was greater than 1000 nM (K562; MTT; 72 h).
`CCN(c1cc(-c2ccc(CN3CCOCC3)cc2)cc(C(=O)NCc2c(C)cc(C)[nH]c2=O)c1C)C1CCOCC1` gave a GI50 of 385 nM (HT-1376; ATP luminescence; 18 days).
With `CN(C)C(=O)c1cncc(-c2cnc3[nH]cc(-c4ccccc4C(F)(F)F)c3c2)c1` the GI50 was 453 nM (K562; MTT; 72 h).
`COc1cc2c3c(n(CCCN4CCOCC4)c(=O)c2cc1OC)-c1nc2c(cc1C3=O)OCO2` gave an IC50 of 1010 nM (K562; MTS; 72 h).
The GI50 of `CC(C)C[C@@H]1NC(=O)[C@@H](N(C)C(=O)[C@@H](NC(=O)[C@@H]2C[C@@H](F)CN2C(=O)C2(C(F)(F)F)CC(F)(F)C2)C2CC2)CCCCNC(=O)C(C)(C)NC(=O)[C@H](Cc2cc(Cl)nn2-c2ccccc2)N(C)C1=O` is reported as 4400 nM (NCI-H446; MTT; 5 days).
With `CCNCCCn1c2c(c3cc(OC)c(OC)cc3c1=O)C(=O)c1cc3c(nc1-2)OCO3` the IC50 was 158 nM (K562; MTS; 72 h).
`CCCN1C(=O)[C@H](CC(C)C)NC(=O)[C@@H](N(C)C(=O)[C@H](CC2CCC2)NC(=O)[C@@H]2C[C@@H](F)CN2C(=O)[C@@](C)(O)C(F)(F)F)CCCCNC(=O)C2(CC2)NC(=O)[C@@H]1Cc1cc(Cl)ccc1Cl` gave a GI50 of 28 nM (NCI-H446; MTT; 5 days).
